From PubChem BioAssay

Molecular target: Muscarinic acetylcholine receptor M4 (Homo sapiens) (UniProt P08173)
Assay: M4-linked GIRK flux change, two-sided – cell-based, HEK293 M4/GIRK, thallium flux, BTC-AM, M4 allosteric agonist project, primary screen (AID 625;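 active = fluorescence slope after compound addition differing from the mean of all tested samples at 99.7% confidence, mostly higher but some lower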;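 note: thallium influx through GIRK channels coupled to M4 in HEK293 cells with BTC-AM dye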)
Conditions: at 10 µM, actives lie on both sides
Summary of the method: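 Material: HEK293 cells with M4 receptor and GIRK channels; Times: cells overnight at 37 °C, BTC-AM loading 1 h, reads 2 min total; Technique: kinetic BTC-AM fluorescence sampled at 1 Hz, 10 s pre-addition baseline; Read-out basis: slope over 15–24 s of trace normalized to starting intensity; Controls: carbachol positive, DMSO negative.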

Sequence of Muscarinic acetylcholine receptor M4 (Homo sapiens) (P08173 whole entry, looked up): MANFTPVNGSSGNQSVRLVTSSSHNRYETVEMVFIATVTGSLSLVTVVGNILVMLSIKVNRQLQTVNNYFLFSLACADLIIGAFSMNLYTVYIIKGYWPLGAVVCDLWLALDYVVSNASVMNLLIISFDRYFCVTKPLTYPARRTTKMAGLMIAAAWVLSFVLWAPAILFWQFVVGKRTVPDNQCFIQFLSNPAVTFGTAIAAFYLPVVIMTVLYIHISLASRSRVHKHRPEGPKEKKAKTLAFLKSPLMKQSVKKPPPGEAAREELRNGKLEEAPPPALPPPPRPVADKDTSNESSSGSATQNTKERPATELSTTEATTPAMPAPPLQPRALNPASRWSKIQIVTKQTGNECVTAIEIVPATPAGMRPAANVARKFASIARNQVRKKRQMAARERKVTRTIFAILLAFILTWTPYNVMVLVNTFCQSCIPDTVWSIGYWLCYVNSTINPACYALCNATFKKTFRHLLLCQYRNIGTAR

Fluorescence slope, inactive:
CN1CCN(S(=O)(=O)c2ccc(Sc3nnc(-c4cccs4)n3-c3ccccc3)nc2)CC1 0.00549
COc1cc2[nH]c(=O)n(CCC(=O)N3CCc4ccccc4C3)c(=O)c2cc1OC 0.00747
CS(=O)(=O)N(CC(=O)NC1CC1)c1cccc(F)c1 0.00595
O=C(NCc1ccco1)C1CCN(S(=O)(=O)N2CCC3(CC2)OCCO3)CC1 0.00611
CC(=O)Nc1ccc(S(=O)(=O)N2CCN(C(C)CCc3ccccc3)CC2)cc1 (stereo not drawn) 0.00422
CCCn1c(SCC(=O)N2CCCc3ccccc32)nnc1-c1ccccn1 0.00584
CCNS(=O)(=O)c1ccc(S(=O)(=O)N(Cc2ccccn2)C2CCCCC2)cc1 0.00588
COc1ccc(-c2nnc(SCC#N)o2)cc1 0.00472
O=S(=O)(c1ccc2c(c1)nc1n2CCC1)N1CCOCC1 0.00774
COCc1cc(C)nc(SCC(=O)Nc2cccc(C)c2C)c1C#N 0.0109
O=C(CSc1nnc(-c2ccccc2Cl)n1Cc1ccco1)Nc1ccc2c(c1)OCCO2 0.00631
CCOC(=O)CSc1nnc(CNC(=O)c2ccc(S(=O)(=O)N3CCCC3)cc2)n1C 0.00697
C=C(c1cccc2ccccc12)P(=O)(O)O 0.00428
CN=C1CC(C)(C)CC(=O)/C1=C(/O)CCC(=O)NC 0.00526
CC(C(=O)c1ccccc1)n1cnc2ccccc2c1=O (stereo not drawn) 0.00459
CN(C)C(=O)CSc1nnc([C@H](Cc2c[nH]c3ccccc23)NC(=O)OC(C)(C)C)o1 0.00313
CCOC(=O)NC(=O)CSc1nnc(C)s1 0.00543
CCOc1nc2ccccc2nc1NS(=O)(=O)c1ccccc1 0.00417
O=C(O)C1CC(=O)N(Cc2ccccc2)C1 (stereo not drawn) 0.00382
CCOC(=O)C1=C(Cn2cnc3ccccc32)NC(=O)NC1c1cc(C)ccc1C (stereo not drawn) 0.00427
CCOC(=O)C1CCCN(C(=O)c2cc3c(C)nc4ccccc4c3o2)C1 (stereo not drawn) 0.00625
CCCC1CC(C)(C(=O)Cn2[nH]c(=O)ccc2=O)OC1=O (stereo not drawn) 0.00625
CCOc1cc(N2CCOCC2)c(OCC)cc1NC(=O)COC(=O)CCc1c[nH]c2ccccc12 0.00571
CC12CN3CC(C)(CN(C1)C3c1ccc(Br)cc1)C2 (stereo not drawn) 0.00246

System: not listed separately
Assay: blockers of RIG-like receptor reporter activation – cell-based, Sendai virus stimulus, luciferase, 10K MLSCN set, TLR/RLR signaling modifier project, primary screen (AID 602276);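 note: firefly luciferase from ISG56 promoter only with Renilla not read in this screen; 0% = Sendai virus plus DMSO and 100% = medium plus DMSO without virus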
Conditions: HEK293 RL24 IRF3 luciferase reporter, at 10 µM, stronger effect = higher value

inhibition, inactive:
COc1ccc(C2CC(c3ccc(Cl)cc3)Nc3nc(NC(=O)c4ccco4)nn32)cc1 (stereo not drawn) 14.1%
CCn1nccc1C(=O)Nc1nccs1 16.4%
FC(F)(F)c1nnc2ccc(NCn3nnc4ccccc43)nn12 12.7%
O=C(NC(C(=O)c1ccccc1)n1ccc(=O)[nH]c1=O)c1ccccc1 (stereo not drawn) 6.2%
COc1ccc(N2C(=O)C(Cl)=C(Nc3c(C)n(C)n(-c4ccccc4)c3=O)C2=O)cc1 7.07%
Cc1cc(C)nc(N2CCCC(C(=O)Nc3nc4ccc(S(C)(=O)=O)cc4s3)C2)n1 (stereo not drawn) 12%
CCc1nnc(NC(=O)c2ccc(S(=O)(=O)NC3CCCCC3)cc2)s1 0.752%
CC(C)C(=O)Nc1cccc(NC(=O)c2cccnc2)c1 -7.88%
CCn1c(Cc2ccccc2)nnc1SCC(=O)Nc1nc2ccccc2s1 18.4%
S=c1[nH]c2ccc(Cl)cc2[nH]1 21.3%
CCOc1ccc2nc(SCC#N)c(C#N)cc2c1 -56.3%
Cc1nc(C)c(C(=O)OCC(=O)N2CCN(c3ccccc3)CC2)s1 16.8%
COc1ccc(C(NC(=O)c2ccco2)c2ccc(OC)c(OC)c2)cc1 (stereo not drawn) 6.11%
Cc1nn(-c2ccccc2)c2c1C(c1c(C)[nH]c(C#N)c1C)C(C#N)=C(N)O2 (stereo not drawn) 8.98%
CCOC(=O)N1CCN(C(=O)C2c3cc(OC)c(OC)cc3C(=O)N3CCc4ccccc4C23)CC1 (stereo not drawn) 14.7%
CN1CCN(S(=O)(=O)c2ccc(Sc3nnc(-c4cccs4)n3-c3ccccc3)nc2)CC1 1.81%
COc1cc2[nH]c(=O)n(CCC(=O)N3CCc4ccccc4C3)c(=O)c2cc1OC 14.4%
CS(=O)(=O)N(CC(=O)NC1CC1)c1cccc(F)c1 8.69%
O=C(NCc1ccco1)C1CCN(S(=O)(=O)N2CCC3(CC2)OCCO3)CC1 0.326%
CC(=O)Nc1ccc(S(=O)(=O)N2CCN(C(C)CCc3ccccc3)CC2)cc1 (stereo not drawn) 7.51%
CCCn1c(SCC(=O)N2CCCc3ccccc32)nnc1-c1ccccn1 20.3%
CCNS(=O)(=O)c1ccc(S(=O)(=O)N(Cc2ccccn2)C2CCCCC2)cc1 12.3%
COc1ccc(-c2nnc(SCC#N)o2)cc1 -8.24%
O=S(=O)(c1ccc2c(c1)nc1n2CCC1)N1CCOCC1 -4.44%
COCc1cc(C)nc(SCC(=O)Nc2cccc(C)c2C)c1C#N -2.58%
O=C(CSc1nnc(-c2ccccc2Cl)n1Cc1ccco1)Nc1ccc2c(c1)OCCO2 8.89%
CCOC(=O)CSc1nnc(CNC(=O)c2ccc(S(=O)(=O)N3CCCC3)cc2)n1C 12.8%
C=C(c1cccc2ccccc12)P(=O)(O)O 17.7%
CN=C1CC(C)(C)CC(=O)/C1=C(/O)CCC(=O)NC 13%
CC(C(=O)c1ccccc1)n1cnc2ccccc2c1=O (stereo not drawn) 1.21%
CN(C)C(=O)CSc1nnc([C@H](Cc2c[nH]c3ccccc23)NC(=O)OC(C)(C)C)o1 18.2%
CCOC(=O)NC(=O)CSc1nnc(C)s1 18.9%
CCOc1nc2ccccc2nc1NS(=O)(=O)c1ccccc1 15.8%
O=C(O)C1CC(=O)N(Cc2ccccc2)C1 (stereo not drawn) 16.7%
CCOC(=O)C1=C(Cn2cnc3ccccc32)NC(=O)NC1c1cc(C)ccc1C (stereo not drawn) 27.2%
CCOC(=O)C1CCCN(C(=O)c2cc3c(C)nc4ccccc4c3o2)C1 (stereo not drawn) 14.5%
CCCC1CC(C)(C(=O)Cn2[nH]c(=O)ccc2=O)OC1=O (stereo not drawn) 22.7%
CCOc1cc(N2CCOCC2)c(OCC)cc1NC(=O)COC(=O)CCc1c[nH]c2ccccc12 2.83%
CC12CN3CC(C)(CN(C1)C3c1ccc(Br)cc1)C2 (stereo not drawn) 13.8%
